Assay results: PubChem BioAssay AID652011 (Sanford-Burnham Center for Chemical Genomics, 2013)
Values joined by “and” are separate entries in the source; they are usually repeats but may differ in a detail not shown here. Identical values can stand only once.

molecular target: Endothelial PAS domain-containing protein 1 (Homo sapiens) (UniProt Q99814); test: HIF-1a and HIF-2a reporter inhibitors, SAR follow-up, cell-based, luminescence, MIAPaCa-2, 786-0, panel (AID 652011); details: MIAPaCa-2/PANC HIF reporter, luciferase luminescence, desferoxamine, overnight, HIF2a PANC, run 2; at 99 µM (top of the series)
In short: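 Detection: luminescence, One-Glo; Reagent: desferoxamine; Incubation: overnight seeding and compound exposure, 37 °C, 5% CO2, 10-min detection.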

Sequence of Endothelial PAS domain-containing protein 1 (Homo sapiens) (Q99814 whole entry, looked up, the tested form may be a part): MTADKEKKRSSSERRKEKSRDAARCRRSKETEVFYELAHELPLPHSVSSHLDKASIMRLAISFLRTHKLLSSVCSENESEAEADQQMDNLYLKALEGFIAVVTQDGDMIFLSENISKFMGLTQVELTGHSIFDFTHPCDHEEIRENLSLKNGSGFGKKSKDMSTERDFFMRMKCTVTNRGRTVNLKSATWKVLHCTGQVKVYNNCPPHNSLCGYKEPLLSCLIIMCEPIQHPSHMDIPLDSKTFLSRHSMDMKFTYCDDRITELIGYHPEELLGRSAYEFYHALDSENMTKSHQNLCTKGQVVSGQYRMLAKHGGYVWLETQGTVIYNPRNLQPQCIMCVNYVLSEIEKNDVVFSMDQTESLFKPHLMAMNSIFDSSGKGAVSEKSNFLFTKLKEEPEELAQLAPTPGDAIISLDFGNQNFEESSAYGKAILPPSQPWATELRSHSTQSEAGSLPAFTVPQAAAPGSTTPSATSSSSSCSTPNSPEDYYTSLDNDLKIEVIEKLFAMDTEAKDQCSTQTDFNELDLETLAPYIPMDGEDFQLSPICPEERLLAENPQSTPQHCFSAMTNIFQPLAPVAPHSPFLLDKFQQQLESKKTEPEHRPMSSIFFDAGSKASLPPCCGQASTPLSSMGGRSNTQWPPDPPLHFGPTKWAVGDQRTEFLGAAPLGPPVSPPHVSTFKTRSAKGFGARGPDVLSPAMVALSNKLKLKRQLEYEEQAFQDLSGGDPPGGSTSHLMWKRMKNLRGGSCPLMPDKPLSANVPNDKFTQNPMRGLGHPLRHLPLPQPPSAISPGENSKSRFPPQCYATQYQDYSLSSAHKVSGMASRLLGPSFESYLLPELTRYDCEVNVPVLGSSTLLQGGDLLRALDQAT

| SMILES | inhibition |
| --- | --- |
| CC(C)(C)c1ccc(-c2noc(CCC(=O)NC3CCCC3)n2)cc1 | 121% |
| CC(C)(C)c1ccc(-c2noc(CCC(=O)Nc3cccc([N+](=O)[O-])c3)n2)cc1 | 86.3% |
| CCc1ccc(-c2noc(CCC(=O)NC(C)CC)n2)cc1 (stereo not given) | -30.6% |
| CNC(=O)CCc1nc(-c2ccc(C(C)C)cc2)no1 | 8.04% |
| CC(C)(C)c1ccc(-c2noc(CCC(=O)Nc3ccccc3)n2)cc1 | 128% |
| CCNC(=O)CCc1nc(-c2cccc(C)c2)no1 | -15.7% |
| CNC(=O)CCc1nc(-c2ccc(C(C)(C)C)cc2)no1 | 47.3% |
| CCc1ccc(-c2noc(CCC(=O)NC(C)(C)C)n2)cc1 | -22.9% |
| CC(C)(C)c1ccc(-c2noc(CCC(=O)NCc3ccco3)n2)cc1 | 99.3% and 99% |
| CCNC(=O)CCc1nc(-c2ccc(C(C)C)cc2)no1 | -41.3% |
| CCCCc1ccc(-c2noc(CCC(=O)NCC)n2)cc1 | 9.61% |
| CCNC(=O)CCc1nc(-c2ccccc2Cl)no1 | 13.5% |
| CCC(C)NC(=O)CCc1nc(-c2ccc(C(C)(C)C)cc2)no1 (stereo not given) | 52.2% |
| CC(C)(C)c1ccc(-c2noc(CCC(N)=O)n2)cc1 | 124% and 92.8% |
| CC(C)CNC(=O)CCc1nc(-c2ccc(C(C)(C)C)cc2)no1 | 65.5% |
| CN(C)C(=O)CCc1nc(-c2ccc(C(C)(C)C)cc2)no1 | 42.5% and -5.18% |
| CCOc1ccc(-c2noc(CCC(=O)O)n2)cc1 | 109% |
| CNC(=O)CCc1nc(-c2ccc(F)cc2)no1 | 8.8% |
| CC(C)(C)c1ccc(-c2noc(CCC(=O)O)n2)cc1 | 124% |
| CCCCc1ccc(-c2noc(CCC(=O)NC(C)CC)n2)cc1 (stereo not given) | 37.9% |
